# Data reported in ChEMBL document CHEMBL5058577, “EUbOPEN Chemogenomics Library 2 (Multiplex)” (2022).
# Tested on: U2OS
# Experiment: Multiplex assay against U2OS
# Format: toxicity, cell-based
# Conditions: human
# In short: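 Four dyes were applied at seeding to live cells: Hoechst33342, BioTracker Green Microtubule Cytoskeleton Dye, MitoTracker Red and Annexin V Alexa Fluor 680. Imaging after compound addition used a CQ1 microscope at 37°C and 5% CO2. CellPathfinder machine-learning gating then sorted cells into Hoechst high-intensity objects or normal cells, normal cells into healthy, pyknosed or fragmented nuclei, and pyknosed cells into mitotic or apoptotic, with tubulin, mitochondrial-mass and membrane-permeability phenotypes given as per cents of healthy-nucleus cells.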
# [1] = 12 h, 1 µM, compound concentration 1 uM, replicate 1
# [2] = 12 h, 1 µM, compound concentration 1 uM, replicate 2
# [3] = 12 h, 10 µM, compound concentration 10 uM, replicate 1
# [4] = 12 h, 10 µM, compound concentration 10 uM, replicate 2
# [5] = 24 h, 1 µM, compound concentration 1 uM, replicate 1
# [6] = 24 h, 1 µM, compound concentration 1 uM, replicate 2
# [7] = 24 h, 10 µM, compound concentration 10 uM, replicate 1
# [8] = 24 h, 10 µM, compound concentration 10 uM, replicate 2
# [9] = 48 h, 1 µM, compound concentration 1 uM, replicate 1
# [10] = 48 h, 1 µM, compound concentration 1 uM, replicate 2
# [11] = 48 h, 10 µM, compound concentration 10 uM, replicate 1
# [12] = 48 h, 10 µM, compound concentration 10 uM, replicate 2
smiles,measurement,setting,value
COC[C@@H](c1ccc(C(F)(F)F)cc1)N1CCN(C2(C)CCN(C(=O)c3c(C)ncnc3C)CC2)C[C@@H]1C.O=C(O)/C=C\C(=O)O [VICRIVIROC MALEATE],Population Apoptotic (%),[1],82%
same,Population Fragmented Nuclei (%),[1],34%
same,Population Healthy Nuclei (%),[1],54%
same,Population Hoechst High Intensity Objects (%),[1],4%
same,Population Membrane Permeable-Phenotype (%),[1],8%
same,Population Mitochondria Different-Phenotype (%),[1],4%
same,Population Mitotic Cells (%),[1],17%
same,Population Normal (%),[1],95%
same,Population Pyknosed Nuclei (%),[1],11%
same,Population Tubulin-Different-Phenotype (%),[1],3%
same,Total Cell Count,[1],261
same,Population Apoptotic (%),[2],81%
same,Population Fragmented Nuclei (%),[2],21%
same,Population Healthy Nuclei (%),[2],67%
same,Population Hoechst High Intensity Objects (%),[2],2%
same,Population Membrane Permeable-Phenotype (%),[2],11%
same,Population Mitochondria Different-Phenotype (%),[2],14%
same,Population Mitotic Cells (%),[2],18%
same,Population Normal (%),[2],97%
same,Population Pyknosed Nuclei (%),[2],10%
same,Population Tubulin-Different-Phenotype (%),[2],7%
same,Total Cell Count,[2],105
same,Population Apoptotic (%),[3],86%
same,Population Fragmented Nuclei (%),[3],26%
same,Population Healthy Nuclei (%),[3],65%
same,Population Hoechst High Intensity Objects (%),[3],1%
same,Population Membrane Permeable-Phenotype (%),[3],13%
same,Population Mitochondria Different-Phenotype (%),[3],3%
same,Population Mitotic Cells (%),[3],13%
same,Population Normal (%),[3],98%
same,Population Pyknosed Nuclei (%),[3],8%
same,Population Tubulin-Different-Phenotype (%),[3],3%
same,Total Cell Count,[3],270
same,Population Apoptotic (%),[4],33%
same,Population Fragmented Nuclei (%),[4],28%
same,Population Hoechst High Intensity Objects (%),[4],2%
same,Population Membrane Permeable-Phenotype (%),[4],5%
same,Population Mitochondria Different-Phenotype (%),[4],6%
same,Population Mitotic Cells (%),[4],66%
same,Population Normal (%),[4],97%
same,Population Pyknosed Nuclei (%),[4],6%
same,Population Tubulin-Different-Phenotype (%),[4],6%
same,Total Cell Count,[4],91
same,Population Apoptotic (%),[5],77%
same,Population Fragmented Nuclei (%),[5],25%
same,Population Healthy Nuclei (%),[5],67%
same,Population Hoechst High Intensity Objects (%),[5],3%
same,Population Membrane Permeable-Phenotype (%),[5],5%
same,Population Mitochondria Different-Phenotype (%),[5],3%
same,Population Mitotic Cells (%),[5],22%
same,Population Normal (%),[5],96%
same,Population Pyknosed Nuclei (%),[5],7%
same,Population Tubulin-Different-Phenotype (%),[5],2%
same,Total Cell Count,[5],301
same,Population Apoptotic (%),[6],93%
same,Population Fragmented Nuclei (%),[6],20%
same,Population Healthy Nuclei (%),[6],64%
same,Population Hoechst High Intensity Objects (%),[6],4%
same,Population Membrane Permeable-Phenotype (%),[6],10%
same,Population Mitochondria Different-Phenotype (%),[6],14%
same,Population Mitotic Cells (%),[6],6%
same,Population Normal (%),[6],95%
same,Population Pyknosed Nuclei (%),[6],15%
same,Population Tubulin-Different-Phenotype (%),[6],10%
same,Total Cell Count,[6],111
same,Population Apoptotic (%),[7],80%
same,Population Fragmented Nuclei (%),[7],25%
same,Population Healthy Nuclei (%),[7],68%
same,Population Hoechst High Intensity Objects (%),[7],1%
same,Population Membrane Permeable-Phenotype (%),[7],3%
same,Population Mitochondria Different-Phenotype (%),[7],3%
same,Population Mitotic Cells (%),[7],19%
same,Population Normal (%),[7],98%
same,Population Pyknosed Nuclei (%),[7],6%
same,Population Tubulin-Different-Phenotype (%),[7],2%
same,Total Cell Count,[7],326
same,Population Apoptotic (%),[8],83%
same,Population Membrane Permeable-Phenotype (%),[8],4%
same,Population Mitochondria Different-Phenotype (%),[8],2%
same,Population Mitotic Cells (%),[8],16%
same,Population Tubulin-Different-Phenotype (%),[8],7%
same,Total Cell Count,[8],99
same,Population Apoptotic (%),[9],78%
same,Population Fragmented Nuclei (%),[9],20%
same,Population Healthy Nuclei (%),[9],68%
same,Population Hoechst High Intensity Objects (%),[9],3%
same,Population Membrane Permeable-Phenotype (%),[9],3%
same,Population Mitochondria Different-Phenotype (%),[9],2%
same,Population Mitotic Cells (%),[9],21%
same,Population Normal (%),[9],96%
same,Population Pyknosed Nuclei (%),[9],10%
same,Population Tubulin-Different-Phenotype (%),[9],1%
same,Total Cell Count,[9],416
same,Population Apoptotic (%),[10],93%
same,Population Fragmented Nuclei (%),[10],25%
same,Population Healthy Nuclei (%),[10],62%
same,Population Hoechst High Intensity Objects (%),[10],1%
same,Population Membrane Permeable-Phenotype (%),[10],13%
same,Population Mitochondria Different-Phenotype (%),[10],11%
same,Population Mitotic Cells (%),[10],6%
same,Population Normal (%),[10],98%
same,Population Pyknosed Nuclei (%),[10],11%
same,Population Tubulin-Different-Phenotype (%),[10],10%
same,Total Cell Count,[10],142
same,Population Apoptotic (%),[11],80%
same,Population Fragmented Nuclei (%),[11],19%
same,Population Healthy Nuclei (%),[11],70%
same,Population Hoechst High Intensity Objects (%),[11],2%
same,Population Membrane Permeable-Phenotype (%),[11],3%
same,Population Mitochondria Different-Phenotype (%),[11],2%
same,Population Mitotic Cells (%),[11],20%
same,Population Normal (%),[11],97%
same,Population Pyknosed Nuclei (%),[11],9%
same,Population Tubulin-Different-Phenotype (%),[11],1%
same,Total Cell Count,[11],437
same,Population Apoptotic (%),[12],93%
same,Population Fragmented Nuclei (%),[12],18%
same,Population Healthy Nuclei (%),[12],68%
same,Population Hoechst High Intensity Objects (%),[12],5%
same,Population Mitochondria Different-Phenotype (%),[12],6%
same,Population Mitotic Cells (%),[12],6%
same,Population Normal (%),[12],94%
same,Population Pyknosed Nuclei (%),[12],12%
same,Population Tubulin-Different-Phenotype (%),[12],6%
same,Total Cell Count,[12],140
